From ChEMBL document CHEMBL4138314, “Synthesis and Evaluation of N-Phenyl-3-sulfamoyl-benzamide Derivatives as Capsid Assembly Modulators Inhibiting Hepatitis B Virus (HBV)” (J Med Chem, 2018)
Values after ≈ are worked out from the molar mass of the structure shown. Active and inactive are the calls of the source. The rule behind the calls is not given here.

How the values were obtained:
[1] = tested on: Hepatitis B virus; assay: Induction of HBV capsid core protein CP149 aggregation assessed as ratio between area under the curve for observed amount of core dimer and area under the curve for aggregated core protein at 20 uM after 24 hrs by size exclusion chromatographic analysis
How it was run: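 Recombinant HBV core assembly domain (aa 1–149, Cp149) was incubated with compound at 20 µM for 24 h, with a no-compound control run in parallel. Size exclusion chromatography gave the ratio of Cp149 dimer AUC to aggregated Cp149 AUC.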

[2] = Drug metabolism in human liver microsomes at 1 uM after 15 mins by LC-MS/MS analysis; type: ADME, microsome; conditions: read-out: Drug metabolism
How it was run: (§1)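 Compound incubated 15 min with human or mouse liver microsomes; stability expressed as percent turnover (metabolised) at 15 min.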

[3] = Cytotoxicity against human HepG2 cells after 4 days by resazurin assay; type: cell-based
[4] = Kinetic solubility of the compound at pH 7.4 after 4 hrs by UPLC-UV analysis; type: physicochemical; conditions: buffer, read-out: Kinetic_solubility
[5] = biological target: Core antigen (Hepatitis B virus) (UniProt Q03732); assay: Induction of HBV Maleimidyl BoDIPY-FL-labeled capsid Cp*150 mutant aggregation incubated for 30 mins measured every 10 secs for 30 mins by fluorescence quenching assay
[6] = Drug metabolism in mouse liver microsomes at 1 uM after 15 mins by LC-MS/MS analysis; type: ADME, microsome; conditions: read-out: Drug metabolism; how it was run: as §1
[7] = tested on: Hepatitis B virus; assay: Antiviral activity against Hepatitis B virus infected in human HepG2.117 cells assessed as inhibition of viral DNA level after 3 days by real time PCR; type: functional, organism-based; conditions: HepG2.117, 72 h
[8] = tested on: HBV genotype D; assay: Antiviral activity against HBV genotype D infected in human HepG2.2.15 cells assessed as inhibition of viral DNA level treated twice for 3 days measured after 6 days by real time PCR; type: functional, organism-based; conditions: Hepatitis B virus

Core antigen (Hepatitis B virus), sequence (Q03732 as listed by the source): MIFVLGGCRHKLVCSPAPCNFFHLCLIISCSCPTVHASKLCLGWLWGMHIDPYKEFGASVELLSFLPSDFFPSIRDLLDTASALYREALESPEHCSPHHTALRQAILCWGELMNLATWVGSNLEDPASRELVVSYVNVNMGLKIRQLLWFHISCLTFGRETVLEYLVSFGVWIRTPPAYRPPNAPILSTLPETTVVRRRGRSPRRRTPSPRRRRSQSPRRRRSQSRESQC

Structure (SMILES) | Ratio [1] | metabolised at 0.25 h, 1 µM [2] [%] | CC50 at 96 h [3] [µM] | solubility kinetic at 4 h [4] [µM] | Activity [5] | metabolised at 0.25 h, 1 µM [6] [%] | EC50 [7] [µM] | EC50 [8] [µM]
CN1CCN(S(=O)(=O)c2cccc(C(=O)Nc3ccc(F)cc3)c2)CC1 | 6.3 | 53 | > 100 | > 100 | Active | 84 | 11.1 | 26.5
CN1CCC(NS(=O)(=O)c2cccc(C(=O)Nc3ccc(F)cc3)c2)CC1 | 4.2 | 10 | > 100 | 94 (≈ 36.8 µg/mL) |  | 13 | 16 | 5.3
O=C(Nc1cccnc1)c1cc(S(=O)(=O)NC2CCCCC2)ccc1F | 9.8 | 57 | > 25 | > 100 | inactive | 99 | 24.8 | 
Cc1cc(F)cc(NC(=O)c2cccc(S(=O)(=O)NC3CCCC3)c2)c1 |  | 74 | > 23 | 11 (≈ 4.14 µg/mL) | Active | 100 | 1.51 | 0.11
O=C(Nc1ccc(F)cc1)c1cccc(S(=O)(=O)NC2COC2)c1 | 0.8 | 14 | > 100 | > 100 |  | 21 | 3.05 | 2.1
CC(=O)N1CCN(S(=O)(=O)c2cccc(C(=O)Nc3ccc(F)cc3)c2)CC1 | 0.9 | 19 | > 100 | 86 (≈ 34.9 µg/mL) |  | 52 | 6.3 | 7.1
CN(c1cccc(C(=O)Nc2ccc(F)cc2)c1)S(=O)(=O)C1CCCC1 | 2 | 86 | 43.2 | 53 (≈ 20 µg/mL) |  | 99 | 16.3 | 7.5
O=S(=O)(NC1CCCCC1)c1ccc(F)c(-c2ncc(-c3ccccc3)[nH]2)c1 | 10.2 | 75 | 19.2 | 3 (≈ 1.2 µg/mL) |  | 99 | 23.3 | 1.7
CC(=O)N1CCC(NS(=O)(=O)c2cccc(C(=O)Nc3ccc(F)cc3)c2)CC1 | 2.9 | 0 | > 100 | > 100 |  | 23 | 4.68 | 6.77
O=C(Nc1ccc(F)cc1)c1cc(S(=O)(=O)NC2CCCCC2)ccc1F | 0.3 | 61 | > 50 | 58 (≈ 22.9 µg/mL) |  | 79 | 1.3 | 0.78
O=C(NCc1ccccc1)c1cc(S(=O)(=O)NC2CCCCC2)ccc1F | 8.4 | 74 | 93.9 | 29 (≈ 11.3 µg/mL) |  |  |  | > 100
CC1(NS(=O)(=O)c2cccc(C(=O)Nc3ccc(F)cc3)c2)COC1 | 0.5 | 3 | > 100 | > 100 |  | 29 | 0.93 | 0.96
CN(C(=O)c1cccc(S(=O)(=O)NC2CCCC2)c1)c1ccc(F)cc1 |  | 100 | > 25 | > 100 | inactive | 100 | > 25 | 89.6
